The source of these data is PMC11839910 (Nature Communications, 2025).

≈ marks a conversion by molar mass, not a printed value. Entries after “also recorded” stand apart in the source; their conditions may differ.

In general, solubility refers to the concentration that dissolves in the medium under given conditions. A higher solubility goes with much dissolved substance.

Data set [1] concerns the target T1, SOD1^G93A (Homo sapiens, UniProt P00441, G94A). Nature of the data set: Intact protein LC-MS of covalent drug candidates with purified SOD1^G93A. It is filed as binding.
Data set [2] addresses T1, SOD1^G93A. It is filed as binding. The settings on record: transgenic ALS^G93A mouse brain homogenate.
The target of data set [3] is T1, SOD1^G93A. Nature of the data set: In vivo target engagement. The gist of the method: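 Hemizygous B6SJL-Tg(SOD1*G93A)1Gur/J mice (15–30 weeks, either sex) were dosed in PBS or water (<2% final DMSO): 10 mg/kg IV, 12.5 or 30 mg/kg SC, or 20 mg/kg SC with collection at 1 h. Blood and brain underwent chloroform–ethanol extraction, then intact-protein C4 LC-MS for %TE against a 37% METE. Doses were re-estimated as old dose × (METE/%TE). Duplicate.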

Data set [4] concerns the target human serum albumin (HSA) (Homo sapiens, UniProt P02768). It is filed as in vitro ADME. The settings on record: intact protein LC-MS.
Data set [5] can be described thus: Solubility limit in IV dose formulation. It is filed as physicochemical.
For data set [6], the system named is albumin. The settings on record: cited from earlier work.
Data set [7] relates to SOD1^G93A mouse model. The settings on record: cited from earlier work.

human serum albumin (HSA), sequence (P02768 25-609): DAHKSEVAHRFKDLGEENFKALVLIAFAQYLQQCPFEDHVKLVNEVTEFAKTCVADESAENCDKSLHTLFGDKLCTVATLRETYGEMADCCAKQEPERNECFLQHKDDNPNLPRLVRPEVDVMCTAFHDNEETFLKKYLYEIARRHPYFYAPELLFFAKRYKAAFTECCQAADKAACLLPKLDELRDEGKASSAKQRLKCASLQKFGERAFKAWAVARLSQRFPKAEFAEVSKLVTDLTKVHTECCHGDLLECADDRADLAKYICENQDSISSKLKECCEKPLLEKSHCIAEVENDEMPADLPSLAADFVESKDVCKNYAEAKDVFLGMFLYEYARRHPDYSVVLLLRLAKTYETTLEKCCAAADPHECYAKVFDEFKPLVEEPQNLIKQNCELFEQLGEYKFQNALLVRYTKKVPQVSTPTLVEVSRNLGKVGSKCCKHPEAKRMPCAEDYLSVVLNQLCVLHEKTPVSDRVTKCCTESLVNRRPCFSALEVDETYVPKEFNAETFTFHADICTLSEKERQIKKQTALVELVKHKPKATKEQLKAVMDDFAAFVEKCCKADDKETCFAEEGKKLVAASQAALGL
T1 sequence (P00441 2-154 G94A limits assumed): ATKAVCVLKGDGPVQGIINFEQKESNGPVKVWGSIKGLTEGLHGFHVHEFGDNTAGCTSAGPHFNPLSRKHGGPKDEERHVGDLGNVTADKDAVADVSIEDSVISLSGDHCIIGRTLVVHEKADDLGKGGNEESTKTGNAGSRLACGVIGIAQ

`[O-][S+]1CCCCS1` (stereo not shown) [S-XL6, 1,2-dithiane-1-oxide]: in data set [1], the “proposed MoA confirmed by intact drug-protein mass (D1)” value (“proposed MoA confirmed” below) is “confirms the proposed MoA”. Moreover, the “in vitro target engagement in target tissue homogenate (predicted mass shift)” value in data set [2] was “show the predicted mass shifts”. The “in vivo target engagement, detection of drug-protein complex” value in data set [3] (brain, 1-hr post-dose via SC) is reported as “successful detection of cross-linked dimer”. For the same molecule, the “covalent binding to HSA” value in data set [4] is “negligible binding; also recorded: no detectable HSA binding”.
With `CN(C)C/C=C/C(=O)Nc1cc2c(Nc3ccc(F)c(Cl)c3)ncnc2cc1O[C@H]1CCOC1` [afatinib], the “covalent binding to HSA” value in data set [4] is given as “minimal binding; also recorded: limited, but detectable covalent binding”.
Consider `N.N.[Cl][Pt][Cl]` [cisplatin], for which the “proposed MoA confirmed” value in data set [1] is “shows the predicted molecular mass”.
Take `CCN(CC)C(=S)SSC(=S)N(CC)CC` [disulfiram]: the solubility in data set [5] was found to be 4000 µg/mL (≈ 13.5 mM). Also, the “proposed MoA confirmed” value in data set [1] is listed as “shows the predicted molecular mass”. For the same molecule, the “METE reached in vivo (D5)” value in data set [3] (at a 20 mg/kg dose imposed by solubility limit) is “could not be reached”. The “covalent binding to HSA” value in data set [4] was “showed drug-related mass shifts with HSA”. Moreover, the “plasma protein binding via albumin” value in data set [6] is on record as “high plasma protein binding”.
Turning to `O=c1c2ccccc2[se]n1-c1ccccc1` [ebselen], in data set [1], the “proposed MoA confirmed” value was “confirms its proposed MoA”. Also, in data set [2], the “in vitro target engagement in target tissue homogenate (predicted mass shift)” value is “show the predicted mass shifts”. In addition, the survival result in data set [7] is reported as “improves survival”. For the same molecule, the “METE reached in vivo (D5)” value in data set [3] (at ~22% of LD50 (20 mg/kg SC, 1 h)) is on record as “could not be reached”. Further, the “effect on SOD1 in vivo (modification of SOD1^G93A)” value in data set [3] (brain and blood of dosed SOD1^G93A mouse) is “promoting cysteinylation (in brain) and glutathionylation (in blood)”. Moreover, the “covalent binding to HSA” value in data set [4] is “showed drug-related mass shifts with HSA”.
As to `C=CC(=O)N1CCC[C@@H](n2nc(-c3ccc(Oc4ccccc4)cc3)c3c(N)ncnc32)C1` [ibrutinib], the “covalent binding to HSA” value in data set [4] was “minimal binding; also recorded: limited, but detectable covalent binding”.
Turning to `C=CC(=O)N1CCN(c2nc(=O)n(-c3c(C)ccnc3C(C)C)c3nc(-c4c(O)cccc4F)c(F)cc23)[C@@H](C)C1` [sotorasib], the “covalent binding to HSA” value in data set [4] is recorded as “negligible binding”.
